Molecules are shown by their SMILES.

Data on two compounds can be found in ChEMBL document CHEMBL4665798, “Novel Human Urate Transporter 1 Inhibitors as Hypouricemic Drug Candidates with Favorable Druggability” (J Med Chem, 2020).

A short description of series [1]: Tmax in male Kunming mouse at 2 mg/kg, po by LC-MS/MS analysis. The series is classed as ADME, organism-based. The following applies: in vivo. In outline:
(§1)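 Male Kunming mice, ten in total, split into five groups; single oral dose in PEG 400/normal saline (70/30, v/v). Blood taken from submandibular or saphenous vein into K2EDTA tubes at 0.25, 0.5, 1, 2, 4, 8, 24, 48, 72 h. Plasma spun at about 4 °C and kept at -70 °C. Acetonitrile precipitation with dexamethasone internal standard, then LC-MS/MS against plasma standard curves.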

Series [2] can be described thus: AUC (0 to t) in male Kunming mouse at 2 mg/kg, po by LC-MS/MS analysis. The series is classed as ADME, organism-based. Also noted: dose 2 mg/kg. To be noted: in vivo. The method in brief: as §1
Series [3] in a line: AUC (0 to t) in male Kunming mouse at 50 mg/kg, po by LC-MS/MS analysis. To be noted: in vivo. More on the design: dose 50 mg/kg. The series is classed as ADME, organism-based. In outline:
as §1

Series [4] is filed under the species Rattus norvegicus. Description: Hypouricemic activity in rat model of xanthine/potassium oxonate-induced acute hyperuricemia assessed as decrease in serum uric acid level relative to control. The series is classed as functional. Also noted: scale not given: the % may be the effect or the level left.
A short description of series [5]: Tmax in male Kunming mouse at 50 mg/kg, po by LC-MS/MS analysis. The series is classed as ADME, organism-based. The following applies: in vivo. In outline:
as §1

Series [6] is described as follows: AUC (0 to infinity) in Sprague-Dawley rat at 20 mg/kg, po by LC-MS analysis. The series is classed as ADME, organism-based. More on the design: route oral, time infinity, dose 20 mg/kg. The following applies: in vivo.
Series [7] has as its target T1, Cytochrome P450 1A2 (Homo sapiens, UniProt P05177).
T1 sequence (P05177 whole entry): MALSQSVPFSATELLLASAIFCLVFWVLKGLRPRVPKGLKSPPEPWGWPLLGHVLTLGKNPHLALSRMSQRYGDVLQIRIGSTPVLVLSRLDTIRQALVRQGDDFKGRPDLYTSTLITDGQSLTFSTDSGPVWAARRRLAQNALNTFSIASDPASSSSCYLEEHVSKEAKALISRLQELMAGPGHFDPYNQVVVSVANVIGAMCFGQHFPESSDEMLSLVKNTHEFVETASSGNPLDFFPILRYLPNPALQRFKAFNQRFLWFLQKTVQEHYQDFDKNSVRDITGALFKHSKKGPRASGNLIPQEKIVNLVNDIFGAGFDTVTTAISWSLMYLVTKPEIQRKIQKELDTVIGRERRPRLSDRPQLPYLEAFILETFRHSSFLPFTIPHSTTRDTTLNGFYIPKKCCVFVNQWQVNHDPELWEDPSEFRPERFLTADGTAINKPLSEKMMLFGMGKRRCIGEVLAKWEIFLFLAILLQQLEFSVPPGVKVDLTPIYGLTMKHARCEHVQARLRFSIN
Description: Inhibition of CYP1A2 in human liver microsome using probe substrate measured after 20 mins in presence of NADPH by LC-MS/MS analysis.

Series [8] in a line: MRT (0 to infinity) in male Kunming mouse at 2 mg/kg, po by LC-MS/MS analysis. The series is classed as ADME, organism-based. The following applies: in vivo. In outline:
as §1

Series [9] in a line: Tmax in male Kunming mouse at 500 mg/kg, po by LC-MS/MS analysis. The series is classed as ADME, organism-based. To be noted: in vivo. In outline: (§2)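 Male Kunming mice given oral compound in PEG 400/normal saline (70/30, V/V). Blood from submandibular or saphenous vein into K2EDTA tubes at 0.25 to 72 h. Plasma spun at 3200g near 4 °C, kept -70 °C, precipitated with acetonitrile plus dexamethasone internal standard. Quantified by LC-MS/MS against spiked blank-plasma standard curves.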

Series [10] in a line: Cmax in male Kunming mouse at 500 mg/kg, po by LC-MS/MS analysis. The series is classed as ADME, organism-based. Also noted: route oral, dose 500 mg/kg. To be noted: in vivo. The method in brief:
as §2

In series [11] the target is T2, Solute carrier family 22 member 12 (Homo sapiens, UniProt Q96S37).
T2 sequence (Q96S37 whole entry): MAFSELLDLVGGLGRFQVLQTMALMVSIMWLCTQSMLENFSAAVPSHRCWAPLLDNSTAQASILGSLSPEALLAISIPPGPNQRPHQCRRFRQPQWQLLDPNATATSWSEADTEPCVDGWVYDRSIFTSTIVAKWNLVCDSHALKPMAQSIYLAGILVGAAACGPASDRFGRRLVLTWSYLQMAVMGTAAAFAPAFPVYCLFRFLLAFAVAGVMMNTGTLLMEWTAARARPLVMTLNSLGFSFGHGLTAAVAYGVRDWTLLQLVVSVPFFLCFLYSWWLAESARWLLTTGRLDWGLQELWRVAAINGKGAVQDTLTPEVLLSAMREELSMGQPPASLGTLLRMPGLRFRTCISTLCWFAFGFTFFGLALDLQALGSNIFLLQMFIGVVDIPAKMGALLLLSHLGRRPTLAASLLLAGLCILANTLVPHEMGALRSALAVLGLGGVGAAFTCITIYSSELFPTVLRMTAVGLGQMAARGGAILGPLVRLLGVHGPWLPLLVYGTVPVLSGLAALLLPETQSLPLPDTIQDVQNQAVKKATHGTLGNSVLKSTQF
Briefly: Potency index, ratio of lesinurad IC50 to test compound IC50 for inhibition of human URAT1 expressed in HEK293T cells assessed as reduction in [14C]uric acid uptake preincubated for 15 mins followed by [14C]uric acid addition by liquid scintillation counting method. The series is classed as cell-based.

A short description of series [12]: Cmax in male Kunming mouse at 2 mg/kg, po by LC-MS/MS analysis. The series is classed as ADME, organism-based. Also noted: route oral, dose 2 mg/kg. To be noted: in vivo. In outline:
as §1

Series [13] can be described thus: Half-life in male Kunming mouse at 2 mg/kg, po by LC-MS/MS analysis. The series is classed as ADME, organism-based. To be noted: in vivo. The method in brief:
as §1

A short description of series [14]: MRT (0 to infinity) in male Kunming mouse at 500 mg/kg, po by LC-MS/MS analysis. The series is classed as ADME, organism-based. To be noted: in vivo. The method in brief:
as §2

Series [15] in a line: AUC (0 to t) in male Kunming mouse at 500 mg/kg, po by LC-MS/MS analysis. The series is classed as ADME, organism-based. Also noted: dose 500 mg/kg. The following applies: in vivo. The method in brief:
as §2

Series [16] can be described thus: Half-life in male Kunming mouse at 500 mg/kg, po by LC-MS/MS analysis. The series is classed as ADME, organism-based. To be noted: in vivo. The method in brief: as §2
A short description of series [17]: Cmax in Sprague-Dawley rat at 20 mg/kg, po by LC-MS analysis. The series is classed as ADME, organism-based. More on the design: route oral, dose 20 mg/kg. To be noted: in vivo.
Series [18] in a line: AUC (0 to infinity) in Sprague-Dawley rat at 1 mg/kg, iv by LC-MS analysis. The series is classed as ADME, organism-based. More on the design: time infinity, route intravenous, dose 1 mg/kg. The following applies: in vivo.
A short description of series [19]: Half-life in Sprague-Dawley rat at 10 mg/kg, po by LC-MS analysis. The series is classed as ADME, organism-based. The following applies: in vivo. In outline:
(§3)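 Male Sprague-Dawley rats, two groups, dosed iv or orally; compound in PEG 400/normal saline (70/30, V/V). Oral blood from sinus jugularis at 5 min to 24 h, plasma by centrifugation at 2200 g, stored -20 °C. Plasma with internal standard precipitated by methanol, quantified by LC-MS against spiked blank-plasma standard curves. Mean ± SD, n = 5.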

A short description of series [20]: Tmax in Sprague-Dawley rat at 10 mg/kg, po by LC-MS analysis. The series is classed as ADME, organism-based. To be noted: in vivo. In outline:
as §3

Series [21] can be described thus: MRT (0 to infinity) in Sprague-Dawley rat at 10 mg/kg, po by LC-MS analysis. The series is classed as ADME, organism-based. The following applies: in vivo. The method in brief: as §3

Regarding `CC(Sc1nc2ncccc2n1-c1ccc(C2CC2)c2ccccc12)C(=O)O` (racemic), the Tmax stood at 30 min in [1], 1.67 h in series [5] and 18.7 h in [9]. Also, the AUC(0-t) in series [2] is 13000 ng·h/mL; in [3] it was 335 µg·h/mL; in series [15], 2960 µg·h/mL. Besides, the Activity in series [4] came out at 83.96%. Besides, the AUC(0-inf) was determined as 88800 ng·h/mL in [6] and 3910 ng·h/mL in [18]. In [7], the IC50 is above 50 µM. The values for the MRT inf in [8] and in series [14] were 6.44 h and 15.7 h, respectively. The Cmax in series [10] is 149 µg/mL; in series [12], 2080 ng/mL; in [17], 15500 ng/mL. Also, the “Ratio IC50” value in series [11] is given as above 8. The half-life was 254 min in [13] and 234 min in series [16].
The compound `O=C(CSc1nnc(Br)n1-c1ccc(C2CC2)c2ccccc12)NS(=O)(=O)c1ccc(Br)cc1` showed a half-life in series [19] of 204 min. The half-maximal inhibitory concentration (IC50) in series [7] was above 50 µM. Besides, the Tmax in series [20] is 1.8 h. For the same compound, the MRT inf in series [21] was 5.6 h. In addition, in [18], the AUC(0-inf) came to 3090 ng·h/mL.
